{
  "source": "paper PMC8837702",
  "about": "(Archives of toxicology, 2021)",
  "key": {"NAT1 [1]": {"target": "T1, NAT1 (Homo sapiens, UniProt P18440)", "T1 sequence (P18440 1-290)": "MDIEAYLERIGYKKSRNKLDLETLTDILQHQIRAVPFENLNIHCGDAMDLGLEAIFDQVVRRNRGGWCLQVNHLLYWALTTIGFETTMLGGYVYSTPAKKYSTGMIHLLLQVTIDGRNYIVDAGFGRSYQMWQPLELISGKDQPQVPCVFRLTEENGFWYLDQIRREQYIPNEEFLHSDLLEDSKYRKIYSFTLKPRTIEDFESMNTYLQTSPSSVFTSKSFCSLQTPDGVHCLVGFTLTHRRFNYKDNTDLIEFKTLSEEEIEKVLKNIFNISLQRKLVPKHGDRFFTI", "experiment": "Recombinant human NAT1", "assay_type": "biochemical", "conditions": "for fold less potent than compound 10 towards recombinant human NAT1: in vitro IC50 comparison; for IC50 NAT2/IC50 NAT1: ratio; for IC50 NAT2/IC50 NAT1 / fold lower IC50 for NAT1 versus NAT2: PABA (NAT1) vs SMZ (NAT2)", "method_in_brief": "(§1)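 Lysates of S. pombe stably expressing recombinant human NAT1 (10 μM PABA) or NAT2 (10 μM SMZ) were run with 100 μM acetyl-CoA over a test-compound concentration series. Substrate and N-acetylated product were separated and measured by HPLC. IC50 came from nonlinear regression, reported as mean ± SEM (n=3).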"}, "recombinant human NAT2": {"target": "T2, recombinant human NAT2 (Homo sapiens, UniProt P11245)", "T2 sequence (P11245 1-290)": "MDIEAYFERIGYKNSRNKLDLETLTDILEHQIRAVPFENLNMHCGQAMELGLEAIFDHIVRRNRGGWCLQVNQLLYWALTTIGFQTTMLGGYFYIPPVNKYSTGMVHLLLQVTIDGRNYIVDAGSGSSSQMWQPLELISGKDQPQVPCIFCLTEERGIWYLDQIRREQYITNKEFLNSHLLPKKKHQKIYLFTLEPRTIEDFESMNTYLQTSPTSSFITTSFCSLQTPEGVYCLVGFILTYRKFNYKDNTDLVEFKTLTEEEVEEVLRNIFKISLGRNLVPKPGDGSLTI", "experiment": "Recombinant human NAT2", "assay_type": "biochemical", "conditions": "for inhibition of human NAT2: at concentrations up to 2 mM", "method_in_brief": "as §1"}, "NAT1 [2]": {"tested_on": "NAT1", "conditions": "cited from earlier work; for IC50: read-out: IC50 NAT1"}, "[3]": {"tested_on": "endogenous NAT1 in MCF-7 cells", "experiment": "N-acetylation capacity in MCF-7 cells", "assay_type": "cell-based, human", "conditions": "10 μM ABP or PABA, 4 hr", "method_in_brief": "(§2)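 Cells grown in DMEM with 10% FBS, penicillin and streptomycin at 37°C, 5% CO2, were taken to confluence. They were then exposed for 4 hr at 37°C to medium with 10 μM ABP or PABA and test compound. Collected medium was acidified with 1/10 volume 1 M acetic acid and spun at 13,000 g for 10 min. The supernatant was analysed by HPLC for N-acetyl products; n=3, mean ± SEM.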"}, "NAT1 [4]": {"target": "T1, NAT1", "experiment": "PABA N-acetylation in situ in cryopreserved human hepatocytes", "assay_type": "cell-based", "method_in_brief": "(§3)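 Cultured cryopreserved human hepatocytes from five donors, all of intermediate NAT2 acetylator genotype, were incubated for 24 hr with 50 μM PABA or SMZ plus varying test-compound concentrations. Parent substrates and N-acetylated metabolites were separated and quantified by HPLC. Each point is the mean ± SEM over the 5 samples.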"}, "MCF-10A cells": {"tested_on": "MCF-10A cells", "experiment": "AlamarBlue cell viability and proliferation, MCF-10A", "assay_type": "cell-based, human", "method_in_brief": "(§4)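 Cells were seeded in 96-well plates and left 24 hr. They were then treated with test compound (0–250 μM) in their own medium for up to 144 hr: MEBM with supplements for MCF-10A, DMEM with 10% FBS for MDA-MB-231. AlamarBlue (1/10 culture volume) was added 1 hr before each time point at 37°C, then fluorescence read (ex 570, em 580 nm). Mean ± SEM (n=4).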"}, "human NAT1": {"tested_on": "human NAT1", "experiment": "Reversibility of NAT1 inhibition in primary hepatocytes", "assay_type": "cell-based", "conditions": "100 or 200 μM for 1 hr, removed, then 10 μM PABA for 5 hr"}, "MCF-7 cells": {"tested_on": "MCF-7 cells", "experiment": "CytoSelect cell invasion assay, MCF-7", "assay_type": "cell-based, human", "conditions": "24 hr, 0, 31.25, 62.5, 125 μM", "method_in_brief": "(§5)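 CytoSelect 24-well colorimetric invasion assay: 300,000 cells were seeded and allowed to invade toward medium containing 10% FBS for 24 hr with test compound present. Invasion was expressed as a percentage of the DMSO vehicle control. Mean ± SEM (n=3).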"}, "MDA-MB-231 cells [5]": {"tested_on": "MDA-MB-231 cells", "experiment": "AlamarBlue cell viability and proliferation, MDA-MB-231", "assay_type": "cell-based, human", "method_in_brief": "as §4"}, "[6]": {"tested_on": "endogenous NAT1 in MDA-MB-231 cells", "experiment": "N-acetylation capacity in MDA-MB-231 cells", "assay_type": "cell-based, human", "conditions": "10 μM ABP or PABA, 4 hr", "method_in_brief": "as §2"}, "NAT2": {"tested_on": "NAT2", "experiment": "SMZ N-acetylation in situ in cryopreserved human hepatocytes", "assay_type": "cell-based", "conditions": "50 μM SMZ, 24 hr, concentrations up to 200 μM", "method_in_brief": "as §3"}, "NAT1 [7]": {"target": "T1, NAT1", "assay_type": "biochemical", "conditions": "ABP as substrate", "method_in_brief": "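Recombinant human NAT1 or NAT2 expressed in Schizosaccharomyces pombe, assayed in yeast lysate with 10 μM ABP, 100 μM acetyl-CoA and test compound at 0–200 μM. Substrate and N-acetylated product were separated and quantified by HPLC. The value is the mean ± SD of 3 experiments, with IC50 for each isozyme from nonlinear regression.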"}, "[8]": {"target": "T3, human NAT1 expressed in CHO cells (Homo sapiens, UniProt P18440)", "T3 sequence (P18440 1-290)": "T1 sequence (P18440 1-290)", "experiment": "N-acetylation in situ in UV5 CHO cells expressing human NAT1 and CYP1A1", "assay_type": "cell-based", "method_in_brief": "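UV5 CHO cells (nucleotide excision repair-deficient, XPD mutant) stably transfected with human CYP1A1 and NAT1*4 were plated 24 hr beforehand. Medium was then replaced with α-MEM containing 10 μM PABA or ABP plus test compound. After 2 hr, medium was sampled and N-acetylation quantified by HPLC. Mean ± SD of 3 experiments; IC50 by nonlinear regression.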"}, "MDA-MB-231 cells [9]": {"tested_on": "MDA-MB-231 cells", "experiment": "CytoSelect cell invasion assay, MDA-MB-231", "assay_type": "cell-based, human", "conditions": "24 hr, 0, 31.25, 62.5, 125 μM", "method_in_brief": "as §5"}, "[10]": {"conditions": "read-out: IC50 for NAT1, in vitro, recombinant in yeast, 10 μM PABA, 100 μM AcCoA, Mean ± SEM (n=3)"}},
  "note": "Like-named read-outs stand apart in the source and are kept apart here.",
  "data": [
    {"compound": "1-(9,10-dihydro-8-hydroxy-9,10-dioxo-1-anthracenyl)4-ethyl ester [Analog 1]", "values": [
      {"measurement": "fold less potent than compound 10 towards recombinant human NAT1", "setting": "NAT1 [1]", "value": "over 100 fold"},
      {"measurement": "IC50 NAT2/IC50 NAT1", "setting": "NAT1 [1]", "value": ">11.7"},
      {"measurement": "IC50", "setting": "NAT1 [1]; [10]", "value": "171 ± 4.7", "unit": "µM"},
      {"measurement": "inhibition of human NAT2", "setting": "recombinant human NAT2", "value": "No inhibition"}
    ]},
    {"compound": "O=C1NC(=S)S/C1=C/c1cc(I)c(O)c(I)c1", "note": "[(5E)-[5-(4-hydroxy-3,5-diiodobenzylidene)-2-thioxo-1,3-thiazolidin-4-one]", "values": [
      {"measurement": "fold more selective for NAT1 than NAT2", "setting": "NAT1 [2]", "value": 25, "unit": "fold"},
      {"measurement": "IC50", "setting": "NAT1 [2]", "value": 0.732, "unit": "µM"}
    ]},
    {"compound": "O=C1NC(=S)S/C1=C\\c1ccccc1O", "note": "[(Z)-5-(2-hydroxybenzylidene)-2-thioxothiazolidin-4-one]", "values": [
      {"measurement": "IC50", "setting": "NAT1 [2]", "value": 101, "unit": "µM"}
    ]},
    {"compound": "9,10-dihydro-9,10-dioxo-1,8-anthracenediyl diethyl ester [Analog 2]", "values": [
      {"measurement": "fold less potent than compound 10 towards recombinant human NAT1", "setting": "NAT1 [1]", "value": "over 100 fold"},
      {"measurement": "IC50 NAT2/IC50 NAT1", "setting": "NAT1 [1]", "value": ">21.3"},
      {"measurement": "IC50", "setting": "NAT1 [1]; [10]", "value": "94 ± 6.8", "unit": "µM"},
      {"measurement": "inhibition of human NAT2", "setting": "recombinant human NAT2", "value": "No inhibition"}
    ]},
    {"compound": "9,10-dihydro-9,10-dioxo-1,2-anthracenediyl diethyl ester [Compound 10]", "values": [
      {"measurement": "fold lower IC50 for NAT1 versus NAT2", "setting": "NAT1 [1]; in vitro", "value": "over 100 fold"},
      {"measurement": "IC50 NAT2/IC50 NAT1", "setting": "NAT1 [1]", "value": 110},
      {"measurement": "IC50", "setting": "NAT1 [1]; [10]", "value": "0.75 ± 0.2", "unit": "µM"},
      {"measurement": "N-acetylation of PABA and ABP in MCF-7", "setting": "[3]", "value": "inhibited"},
      {"measurement": "IC50", "setting": "NAT1 [4]; read-out: IC50, PABA N-acetylation in cryopreserved human hepatocytes, 50 μM PABA, 24 hr, 5 hepatocyte samples of intermediate NAT2 acetylator genotype", "value": "158 ± 22", "unit": "µM"},
      {"measurement": "cell proliferation, MCF-10A", "setting": "MCF-10A cells; non-tumorigenic cell line, later time points", "value": "a decrease in cell proliferation was observed"},
      {"measurement": "IC50", "setting": "MCF-10A cells; read-out: IC50 for cell proliferation, MCF-10A, 72 hr", "value": 113, "unit": "µM"},
      {"measurement": "reversibility of inhibition of PABA N-acetylation", "setting": "human NAT1", "value": "reversible"},
      {"measurement": "cell invasion/migration, MCF-7", "setting": "MCF-7 cells", "value": "dose-dependent inhibition"},
      {"measurement": "cell viability, MDA-MB-231", "setting": "MDA-MB-231 cells [5]; 4-48 hr, 0-250 μM", "value": "did not decrease cell viability"},
      {"measurement": "cell proliferation, MDA-MB-231", "setting": "MDA-MB-231 cells [5]; 72 and 144 hr", "value": "dose-dependent decrease"},
      {"measurement": "IC50", "setting": "MDA-MB-231 cells [5]; read-out: IC50 for cell proliferation, MDA-MB-231, 72 hr", "value": 32, "unit": "µM"},
      {"measurement": "N-acetylation of PABA and ABP in MDA-MB-231", "setting": "[6]", "value": "inhibited"},
      {"measurement": "inhibition of SMZ N-acetylation in cryopreserved human hepatocytes", "setting": "NAT2", "value": "no inhibition"},
      {"measurement": "fold lower IC50 for NAT1 versus NAT2, ABP N-acetylation", "setting": "NAT1 [7]", "value": "over 50 fold"},
      {"measurement": "IC50", "setting": "[8]; read-out: in situ IC50, ABP N-acetylation in CHO cells, ABP as substrate", "value": "81.6 ± 4.4", "unit": "µM"},
      {"measurement": "IC50", "setting": "[8]; read-out: in situ IC50, PABA N-acetylation in CHO cells, PABA as substrate", "value": "118 ± 5", "unit": "µM"},
      {"measurement": "cell invasion/migration, MDA-MB-231", "setting": "MDA-MB-231 cells [9]", "value": "dose-dependent inhibition"}
    ]},
    {"compound": "O=C1c2ccccc2C(=O)c2c1ccc(O)c2O", "note": "[Analog 3 (Alizarin), 1,2-dihydroxyanthraquinone]", "values": [
      {"measurement": "IC50", "setting": "NAT1 [1]", "value": "0.886 ± 0.0895", "unit": "µM"},
      {"measurement": "fold lower IC50 for NAT1 versus NAT2", "setting": "NAT1 [1]; in vitro", "value": "over 100 fold"},
      {"measurement": "IC50 NAT2/IC50 NAT1", "setting": "NAT1 [1]", "value": 113},
      {"measurement": "IC50", "setting": "NAT1 [4]", "value": "70 ± 1.4", "unit": "µM"},
      {"measurement": "IC50", "setting": "recombinant human NAT2", "value": "98.6 ± 9.4", "unit": "µM"}
    ]}
  ]
}
